Active and inactive are the calls of the source. The rule behind the calls is not given here.
Experiments:
Homo sapiens [1] = species: Homo sapiens; test: Inhibition of acetyl-PHF6 amide self-aggregation (unknown origin) in pH 7.4 phosphate buffer at 10 uM and 25 degreeC measured every 1 min for 120 mins under shaking condition by ThT fluorescence assay relative to control
In short: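 AcPHF6 dissolved in HFIP, dried overnight, 1 mM water stock used at once. Final 100 μM peptide, 20 μM ThT, 10 μM compound (≤0.1% DMSO) in 50 mM phosphate buffer pH 7.4, 25 °C. Ex 440/em 490 nm read each minute for 120 min, 10 s shaking (400 rpm) before each read. Inhibition from mean signal at 50–60 min; ≥3 wells; mean ± SD of three experiments; DMSO negative control.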

Homo sapiens [2] = species: Homo sapiens; test: Inhibition of acetyl-PHF6 amide self-aggregation (unknown origin) in pH 7.4 phosphate buffer assessed as decrease in absorbance intensity at 10 uM and 25 degreeC measured immediately after 10 sec vibration per minute for 120 mins under shaking condition by circular dichroism spectroscopy
In short: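 Fresh samples of 100 μM AcPHF6 with 10 μM compound (≤0.1% DMSO) in 50 mM phosphate buffer pH 7.4. 10 s vibration per minute at 25 °C over 120 min. Spectra 260–200 nm, 1 mm quartz cell, 1 nm bandwidth, 50 nm/min scan. Solvent and compound contributions subtracted, converted to Δε per residue, Savitzky-Golay smoothed.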

Homo sapiens [3] = species: Homo sapiens; test: Inhibition of acetyl-PHF6 amide self-aggregation (unknown origin) in pH 7.4 phosphate buffer assessed as absence of fibrillar material at 20 uM and 25 degreeC measured after 10 mins by phosphotungstic acid staining based TEM analysis
Homo sapiens [4] = species: Homo sapiens; test: Inhibition of acetyl-PHF6 amide self-aggregation (unknown origin) in pH 7.4 phosphate buffer assessed as appearance of dot like structure with <5 nm at 20 uM and 25 degreeC measured after 10 mins by phosphotungstic acid staining based TEM analysis
[5] = molecular target: Microtubule-associated protein tau (Homo sapiens) (UniProt P10636); test: Inhibition of heparin-induced recombinant full length His-tagged 2N4R tau self-aggregation (unknown origin) expressed in Escherichia coli BL21 (DE3) at 10 uM measured after 6 mins by ThT fluorescence assay
In short: (§1)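 His-tagged full-length 2N4R tau from E. coli BL21(DE3) (pET-28a, 1 mM IPTG, 37 °C), BCA-quantified, stored −80 °C. 10 μM tau with 10 μM compound and 1 mM DTT in 1× PBS at 37 °C, aggregation started with 10 μM heparin (MW 6117), 10 μM ThT. Ex 440/em 490 nm, read every 4 min with 2 min shaking (600 rpm) before reading.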

[6] = molecular target: Microtubule-associated protein tau (Homo sapiens) (UniProt P10636); test: Inhibition of heparin-induced recombinant full length His-tagged 2N4R tau self-aggregation (unknown origin) expressed in Escherichia coli BL21 (DE3) assessed as reduction in aggregate formation at 10 uM measured after 6 mins by ThT fluorescence assay relative to control; in short: as §1
SH-SY5Y = test: Cytotoxicity against human SH-SY5Y cells assessed as reduction in cell survival at 30 uM measured after 24 hrs by MTT assay; assay type: cell-based
In short: (§2)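 Cells in high-glucose DMEM with 10% FBS, 5% CO₂, 37 °C, seeded 3000–5000/well, exposed to compound 24 h. MTT (0.5 mg/mL) 4 h, formazan dissolved in DMSO, absorbance 570 nm (reference 630 nm). Viability as percent of untreated control; mean ± SD, three independent experiments.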

L02 = test: Cytotoxicity against human L02 cells assessed as effect on cell viability at <=40 uM measured after 24 hrs by MTT assay; assay type: cell-based; details: l02, 24 h; in short: as §2
BV-2 [7] = test: Cytotoxicity against mouse BV-2 cells at 20 uM measured after 24 hrs by MTT assay; assay type: cell-based; details: bv-2, 24 h; in short: as §2
BV-2 [8] = test: Antiinflammatory activity in mouse BV-2 cells assessed as inhibition of LPS-induced NO production at 10 uM pretreated with compound for 1 hr followed by LPS stimulation and measured after 18 hrs by Griess assay relative to control; assay type: functional; details: time 19 hrs
In short: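 BV2 microglia grown in high-glucose DMEM with 10% FBS, seeded at 3 × 10^4 cells/well, preincubated with compound 1 h, then LPS (final 1 µg/ml) for 18 h. Supernatant mixed with equal volume Griess reagent, 10 min at 25 °C, absorbance 540 nm. Inhibition = (F_L−F_C)/(F_L−F₀) × 100. Mean ± SD, three independent experiments.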

[9] = Acute toxicity in Sprague-Dawley rat model of OA-induced dementia assessed as mortality at 5 to 10 mg/kg, ip administered for 7 days; assay type: organism-based; details: in vivo, 168 h, dose 5-10 mg/kg, time 7 day
In short: (§3)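 Adult male SD rats (260-280 g), n = 8 per group. Compound given ip at 5 or 10 mg/kg daily for 7 days in saline with 8% DMSO and 1% Tween-80 cosolvent; controls got vehicle. Okadaic acid (300 ng in 1.5 μL saline) then injected stereotaxically into right dorsal hippocampus under isoflurane, and ip dosing continued 7 more days. Body weight recorded throughout; swimming speed recorded in Morris water maze.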

Rattus norvegicus [10] = test: Cognitive enhancing effect in Sprague-Dawley rat model of OA-induced dementia assessed as average escape latency time to hidden platform at 5 to 10 mg/kg, ip administered for 7 days by Morris water maze test (reference value: 12.5 to 37.2 sec); assay type: functional; details: dose 5-10 mg/kg; time 7 day
In short: (§4)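 Male SD rats (n = 8/group), ip dosing at 5 or 10 mg/kg in saline with 8% DMSO and 1% Tween-80 for 7 days, then OA (300 ng in 1.5 μL saline) microinjected into right dorsal hippocampus. Dosing continued 7 days after OA. Morris water maze: 5 training days recording escape latency, distance and swim speed; day-6 probe trial, platform removed, 60 s search, quadrant time and crossings counted. Two-way ANOVA versus model; SEM.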

[11] = Toxicity in Sprague-Dawley rat model of OA-induced dementia assessed as effect on swimming speed at 5 to 10 mg/kg, ip administered for 7 days; assay type: organism-based; details: in vivo, 168 h, dose 5-10 mg/kg, time 7 day; in short: as §3
Rattus norvegicus [12] = test: Cognitive enhancing effect in Sprague-Dawley rat model of OA-induced dementia assessed as increase in time spent in virtual platform quadrant at 10 mg/kg, ip administered for 7 days by Morris water maze test; assay type: functional, organism-based; details: time 7.0 day; in short: as §4
Rattus norvegicus [13] = test: Cognitive enhancing effect in Sprague-Dawley rat model of OA-induced dementia assessed as increase in number of platform crossing at 10 mg/kg, ip administered for 7 days by Morris water maze test; assay type: functional, organism-based; details: time 7.0 day; in short: as §4
[14] = Acute toxicity in Sprague-Dawley rat model of OA-induced dementia assessed as effect on body weight at 5 to 10 mg/kg, ip administered for 14 days; details: in vivo, 336 h

Sequence of Microtubule-associated protein tau (Homo sapiens) (P10636 whole entry): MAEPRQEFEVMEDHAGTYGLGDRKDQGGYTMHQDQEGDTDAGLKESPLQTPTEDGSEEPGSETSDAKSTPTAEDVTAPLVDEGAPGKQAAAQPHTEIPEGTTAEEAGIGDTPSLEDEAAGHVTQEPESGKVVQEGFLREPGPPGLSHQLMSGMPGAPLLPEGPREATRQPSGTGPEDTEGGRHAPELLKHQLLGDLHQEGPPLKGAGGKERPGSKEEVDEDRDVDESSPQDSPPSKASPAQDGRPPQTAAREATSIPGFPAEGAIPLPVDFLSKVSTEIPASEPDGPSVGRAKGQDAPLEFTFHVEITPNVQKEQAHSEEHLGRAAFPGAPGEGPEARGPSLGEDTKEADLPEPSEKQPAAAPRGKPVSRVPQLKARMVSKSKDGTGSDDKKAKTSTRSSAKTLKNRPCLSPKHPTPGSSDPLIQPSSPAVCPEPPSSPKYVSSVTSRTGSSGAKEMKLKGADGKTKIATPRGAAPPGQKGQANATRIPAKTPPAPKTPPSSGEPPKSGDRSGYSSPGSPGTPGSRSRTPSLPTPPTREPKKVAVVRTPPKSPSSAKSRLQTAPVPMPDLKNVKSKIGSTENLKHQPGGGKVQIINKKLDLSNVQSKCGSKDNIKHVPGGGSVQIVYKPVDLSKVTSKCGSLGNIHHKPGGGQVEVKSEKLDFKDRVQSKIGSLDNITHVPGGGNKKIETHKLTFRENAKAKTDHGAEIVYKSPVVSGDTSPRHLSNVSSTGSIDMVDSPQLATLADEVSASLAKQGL

With CC(=O)c1c(O)c(C)c(O)c2c1OC1=Cc3c(c(C)nn3-c3ccc(C(=O)O)cc3)C(=O)[C@@]12C the inhibition (Homo sapiens [1]) was 51.7%, the inhibition (Homo sapiens [2]) was “Active” and the inhibition (Homo sapiens [3]) was “Active”. For the same molecule, the inhibition (Homo sapiens [4]) was “Active”, the inhibition [5] was “Active” and the inhibition [6] was 50%. The Activity (SH-SY5Y) was “Toxic”, the Activity (L02) was “Non-Toxic” and the Activity (BV-2 [7]) was “Non-Toxic”. For the same molecule, the inhibition at 10 µM (BV-2 [8]) was 41%, the Activity [9] was “Non-Toxic” and the Time (Rattus norvegicus [10]) was 18.5 s. For the same molecule, the Activity [11] was “Non-Toxic”, the Activity (Rattus norvegicus [12]) was “Active” and the Activity (Rattus norvegicus [13]) was “Active”. For the same molecule, the Activity [14] was “Non-Toxic”.

Source: ChEMBL document CHEMBL4706486, “Usnic acid derivatives as tau-aggregation and neuroinflammation inhibitors” (Eur J Med Chem, 2020)
